Most compounds without a hit are left out; they make up all but 1.7% or so of the library.
Pemphigus Ab inh: inhibitors of pemphigus antibody binding to DSG3, primary screen, biochemical, bead-based, flow cytometry, scFv-GFP; hit rate 0.48% among 310,000; binding (percent of control), % at 10 µM; DSG3-coupled beads, scFv-anti-DSG3-GFP binding; stronger effect = lower value;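 active means binding more than 3 SD below its plate's average and above zero; inconclusive means below that plate limit but binding exactly zero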
Target sequence (P32926 whole entry, looked up): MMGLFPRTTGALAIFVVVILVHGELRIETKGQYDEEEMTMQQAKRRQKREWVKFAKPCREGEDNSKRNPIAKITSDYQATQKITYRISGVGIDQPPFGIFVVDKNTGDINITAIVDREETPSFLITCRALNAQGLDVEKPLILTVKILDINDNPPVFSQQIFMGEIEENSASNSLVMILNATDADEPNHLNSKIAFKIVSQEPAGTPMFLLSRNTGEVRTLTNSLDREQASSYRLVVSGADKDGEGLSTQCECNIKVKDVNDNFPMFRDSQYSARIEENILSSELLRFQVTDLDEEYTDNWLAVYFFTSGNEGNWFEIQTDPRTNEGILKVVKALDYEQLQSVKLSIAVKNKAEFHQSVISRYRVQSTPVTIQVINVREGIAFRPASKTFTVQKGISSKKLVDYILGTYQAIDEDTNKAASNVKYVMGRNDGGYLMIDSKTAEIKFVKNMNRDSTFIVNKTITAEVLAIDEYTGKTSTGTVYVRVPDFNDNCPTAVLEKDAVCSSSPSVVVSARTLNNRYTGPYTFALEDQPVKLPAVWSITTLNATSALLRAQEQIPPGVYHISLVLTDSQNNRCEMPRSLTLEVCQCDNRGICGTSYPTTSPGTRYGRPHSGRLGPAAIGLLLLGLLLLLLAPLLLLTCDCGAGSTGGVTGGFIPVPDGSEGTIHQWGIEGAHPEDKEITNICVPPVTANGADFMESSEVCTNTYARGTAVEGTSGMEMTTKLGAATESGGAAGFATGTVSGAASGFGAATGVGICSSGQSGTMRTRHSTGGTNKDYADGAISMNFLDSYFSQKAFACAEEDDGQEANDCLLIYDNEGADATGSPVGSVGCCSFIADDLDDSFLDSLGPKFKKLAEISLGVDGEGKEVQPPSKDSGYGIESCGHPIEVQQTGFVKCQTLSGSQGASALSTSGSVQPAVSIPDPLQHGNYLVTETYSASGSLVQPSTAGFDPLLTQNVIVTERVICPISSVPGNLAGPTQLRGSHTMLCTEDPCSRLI
Myeloid diff 2: induction of myeloid progenitor differentiation, primary screen, cell-based, flow cytometry, MLPCN library; ER-HoxA9 myeloid progenitors, lysozyme-GFP differentiation; calls only at 10 µM; hit rate 1% among 360,000;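 active means normalized GFP-positive differentiation at or above the plate's own cutoff, the solvent-only control mean plus 3 SD; inconclusive means no clear call, values can overlap the other calls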;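 further: cells exposed to compound for four days before flow analysis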
Vif inh: HIV Vif self-association inhibitors, primary screen, imaging, HEK293T, single point; hit rate 0.35% among 340,000; HEK293T cells, Vif self-association by quenched fluorescence, 24 h; AID 602346, 2012; inhibition, % at 7.49 µM; in the data active means inhibition above about 50%, passing the limit was not always enough; inconclusive means no clear call, values can overlap the other calls; inactive means below about 31%
T cell modulator: modulators of CD8 T cell-vesicle binding, primary screen, mouse 2C CD8+ T cells, flow cytometry | hit rate 0.068% among 330,000 | 2C CD8+ T cell-vesicle binding; stronger effect = lower value | response (vesicle binding), % at 7 µM | AID 2052, 2009;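 active means response, share of CD8 T cells binding vesicles, and their 90th percentile fluorescence all below set limits, cut at about 80% in these data, passing the limit was not always enough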;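 further: values below 100% mean blocked vesicle binding to the CD8+ T cells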
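Test system: purified 2C TCR transgenic mouse naive CD8+ T cells. Probe or stimulus: QL9-peptide-loaded Drosophila micro-vesicles bearing Ld, ICAM-1 and B7-1. Incubation: binding step 1.5 h, 37 °C, antibody labelling 20 min, ice. Measured by: flow cytometry of vesicle-bound cells.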
Large screens that a line does not name were inactive.

Cc1nc(N)sc1-c1csc(Nc2ncccn2)n1	Pemphigus Ab inh -54 (no result: T cell modulator)
COc1ccc(CNC(=O)c2c(O)c3cc(OC)c(OC)cc3[nH]c2=O)cc1OC	Pemphigus Ab inh 78.9
c1ccc(-n2cnnc2SCc2nc3ccccc3s2)cc1	Myeloid diff 2 active
Cc1ccc(S(=O)(=O)N2CCN(C(=O)CNC(=O)c3ccc(Cl)cc3)CC2)cc1	T cell modulator 37.4
C[n+]1ccccc1/C=C1\Sc2ccccc2N1CCO	none
COc1cc2c(cc1OC)C(c1ccc(-c3cc(Cl)ccc3Cl)o1)=NCC2	Myeloid diff 2 active
CCOc1ccc(N2CC(C(=O)Nc3ccc(N4CCOCC4)cc3)CC2=O)cc1 (stereo unspecified)	Pemphigus Ab inh -10.4
COc1ccccc1N1CCN(C(=O)c2ccc3c(c2)CCN3S(C)(=O)=O)CC1	none
Cc1nc2ccc(NC(=O)c3ccc(S(=O)(=O)N4CCOCC4)cc3)cc2s1	Pemphigus Ab inh 81
Cc1cccc(C)c1NC(=O)C1(C)CSCC(=O)N1C1CCN(Cc2ccccc2)CC1 (stereo unspecified)	none (no result: Pemphigus Ab inh, Vif inh, T cell modulator)
N#C/C(=C/c1cccn1-c1cccc(C(=O)O)c1)c1ccc(Cl)cc1	Myeloid diff 2 active (no result: Vif inh)
COc1ccc(Nc2nc(-c3ccc(OC)cc3)cs2)cc1	none
COC(=O)c1ccc(C2C(Oc3ccccc3)C(=O)N2CCc2ccc(OC)c(OC)c2)cc1 (stereo unspecified)	Pemphigus Ab inh 82.8 (no result: Vif inh)
CCCCN1C(=O)Cc2c1nc(N)c1c(N)nc(N(CCC)CCC)c(C#N)c21	Myeloid diff 2 active (no result: Pemphigus Ab inh, Vif inh)
C=C(C)C(=O)Nc1cccc(C2=NOC3(C2)C[C@@H](C(N)=O)N(C(=O)/C(C)=C/C)C3)c1 (stereo partly specified)	Pemphigus Ab inh 89
O=c1oc2cc(Cl)ccc2n1CSc1nc2ccccc2s1	Myeloid diff 2 active (no result: Vif inh)
CC(C)NC(=O)Nc1cccc2c1O[C@H](CN(C)C(=O)Nc1ccccc1)[C@@H](C)CN([C@H](C)CO)C2=O	none
Cc1ccc(NC(=O)CCC(=O)NNC(=O)NC2CCCCC2)c(C)c1	Vif inh 78.6
CC(=O)c1cccc(N2C(=NC(=O)C3CCCCC3)SC3CS(=O)(=O)CC32)c1 (stereo unspecified)	none
Cc1cccc(-n2c(SCC(=O)N(C)C3CCS(=O)(=O)C3)nc3ccccc3c2=O)c1C (stereo unspecified)	none
COc1cc(/C=C2\SC(=O)N(CCNC(=O)c3sc4cc(F)ccc4c3Cl)C2=O)cc(OC)c1OC	Vif inh 63
O=Cc1ccc(F)c([B-](F)(F)F)c1	none (no result: T cell modulator)
N#Cc1ccccc1OCC(=O)Nc1ccc2c(c1)OCO2	none (no result: T cell modulator)
CCCCCCCCN1C(=O)[C@H](CC(=O)NCC2CCCCC2)C[C@@]2(C(=O)OC)CCCCC=C12	none (no result: Pemphigus Ab inh, Vif inh, T cell modulator)
CC(C)N1CCc2c(sc(NC(=O)c3ccc(S(=O)(=O)N4CCOCC4)cc3)c2C#N)C1	Myeloid diff 2 active
CC(=O)Oc1ccc(C(=O)Nc2cccc(-c3nnc(-c4ccco4)o3)c2)cc1	Myeloid diff 2 active
COc1ccccc1OCCNC(=O)C1CC(=O)N(Cc2ccc(C)cc2)C1 (stereo unspecified)	none
Cn1cc(CN2CCc3c([nH]c4ccccc34)C2C2CCCCC2)cn1 (stereo unspecified)	none
O=C(C(=O)N1CCN(C(=O)c2ccco2)CC1)c1ccccc1	none (no result: Pemphigus Ab inh, Vif inh, T cell modulator)
CCCCn1cnc2c(c(-c3ccccc3)c(-c3ccccc3)n2Cc2ccco2)c1=N	none
CCCCCCN1C=C/C(=C\C=C(C#N)C#N)c2ccccc21	Myeloid diff 2 active
N#Cc1ccc(C(=O)Nc2cccc(S(=O)(=O)NC3=NCCC3)c2)cc1	none
CCOc1ccc(N(CC(=O)Nc2ccc(F)c(F)c2)S(=O)(=O)c2c(C)noc2C)cc1	none
N#Cc1ccccc1NC(=O)c1ccc2c(Cl)c3c(nc2c1)CCCC3	Pemphigus Ab inh 93
c1cnc2ccc3ncccc3c2c1	none
NC(Cc1ccc(Cl)cc1)c1csc(Nc2cc(NCCCO)ncn2)n1 (stereo unspecified)	none (no result: Pemphigus Ab inh, T cell modulator)
CC[C@@H](NCCCn1cnc2c(SC)ncnc21)c1ccccc1	none (no result: Pemphigus Ab inh, T cell modulator)
O=C(Nc1cc(Cl)ccc1Oc1ccccc1)c1cnccn1	Pemphigus Ab inh 66
NC(=O)c1ccccc1NC(=O)C(c1ccccc1)c1ccccc1	none
Cc1ccc(S(=O)(=O)CC(=O)c2cc3cccc(C)c3oc2=O)cc1	Pemphigus Ab inh 48.7
COC(=O)c1c(NC(=O)c2ccccc2N(C)S(=O)(=O)c2ccccc2)sc2c1CCCC2	Myeloid diff 2 active (no result: T cell modulator)
CCOC(=O)C1=C(O)c2ccccc2C(=O)/C1=C\c1ccc(C)cc1	Myeloid diff 2 active
O=C(NC(c1ccccc1)c1ccsc1)C1CCN(Cc2ccc(Oc3ccccc3)cc2)CC1 (stereo unspecified)	none (no result: Pemphigus Ab inh, Vif inh, T cell modulator)
CN(C)CCNc1ncnc2c1sc1nc(-c3ccccc3)c3c(c12)CCCC3	Myeloid diff 2 active
COc1ccc(Cc2c(-c3ccc(Cl)cc3)nc3c(C)cc(Br)cn23)c(C)c1	none (no result: Pemphigus Ab inh, Vif inh, T cell modulator)
Cc1ccc(C)c(Oc2cc(F)nc(N)n2)c1	Myeloid diff 2 active
OCC1OC(n2cnc3c(N4CCCCC4)ncnc32)C(O)C1O (stereo unspecified)	none (no result: T cell modulator)
O=C(CSc1nnc(-c2ccncc2)o1)Oc1ccccc1	none (no result: Pemphigus Ab inh)
Cc1ccccc1C(=O)N1CCC(C(=O)Nc2ccc(S(=O)(=O)N3CCCC3)cc2)CC1	Myeloid diff 2 active
CN(C(=O)CSc1nc2ccccc2c(=O)n1-c1ccccc1F)C1CCS(=O)(=O)C1 (stereo unspecified)	Vif inh 62
Nc1nc(SCc2cccnc2)c2ncn(C3OC(CO)C(O)C3O)c2n1 (stereo unspecified)	none (no result: T cell modulator)
O=C(NCc1ccccn1)C1CCN(C(=O)c2cc3sccc3n2Cc2ccc(F)cc2)CC1	Myeloid diff 2 active
CC1(C)CCC[C@]2(C)[C@H]3Cc4cc(O)ccc4O[C@]3(C)CC[C@@H]12	none
CSc1ccccc1NC(=O)COc1nsnc1N1CCOCC1	Myeloid diff 2 active
COc1cc(/C=C2\SC(=S)N(c3cccnc3)C2=O)ccc1O	Pemphigus Ab inh 68.5
Cc1ccc(-n2c(-c3ccncc3)nnc2-c2cccs2)cc1	Pemphigus Ab inh -8.5
CCCc1cc(C(=O)Nc2cc(OC)ccc2OC)cs1	none
CCOc1ccc(Nc2nc3c(C)cccc3cc2C#N)cc1	Myeloid diff 2 active, Vif inh 82.2
COc1ccc(C(=O)Nc2ccc(Oc3ncnc4sc(-c5ccccc5)cc34)cc2)cc1OC	Pemphigus Ab inh -207
COc1cc(/C=N/NC(=O)c2ccc(COc3ccccc3Cl)o2)cc(Br)c1O	none
CC(C)N1CCC(C)(C(=O)Nc2cccc(Oc3ccccc3)c2)C1 (stereo unspecified)	none (no result: Pemphigus Ab inh, Vif inh, T cell modulator)
OC(CN1C2=NCCN2c2ccccc21)c1ccc(Br)cc1 (stereo unspecified)	Myeloid diff 2 active
CC(=O)Nc1cccc(N/C=C(\C=O)c2nc3ccccc3o2)c1	Myeloid diff 2 active
Cc1cc(Nc2ccccc2)nc(NCc2ccccc2)n1	none
c1coc(CNc2c3c(nc4ccccc24)CCC3)c1	Myeloid diff 2 active

Compound activity from PubChem.
